Activity and IC50 data for two compounds are collected here from ChEMBL document CHEMBL5038571, “Design and Synthesis of EZH2-Based PROTACs to Degrade the PRC2 Complex for Targeting the Noncatalytic Activity of EZH2” (J Med Chem, 2021).

Test [1] concerns the target T1, Protein cereblon/Histone-lysine N-methyltransferase EZH2 (Homo sapiens) (UniProt Q15910+Q96SW2). The test is described as follows: PROTAC activity at CRBN E3 ligase/EZH2 in PRC2 complex in human WSUDLCL2 cells assessed as induction of EED degradation at up to 10 uM incubated for 72 hrs by Western blot analysis. Type of test: cell-based. Conditions: dose microM <=10, time 72.0 hrs. For orientation: In western blotting, separated proteins are transferred to a membrane and probed.

Test [2] has as its target T1, Protein cereblon/Histone-lysine N-methyltransferase EZH2 (Homo sapiens). The test can be described thus: PROTAC activity at CRBN E3 ligase/EZH2 in PRC2 complex in human WSUDLCL2 cells assessed as induction of SUZ12 degradation at up to 10 uM incubated for 72 hrs by Western blot analysis. Type of test: cell-based. The conditions noted are these: dose microM <=10, time 72.0 hrs.

For test [3], the target named is Histone-lysine N-methyltransferase EZH2 (Homo sapiens, UniProt Q15910). It counts as cell-based, Sf9.
Test [4] concerns the target T1, Protein cereblon/Histone-lysine N-methyltransferase EZH2 (Homo sapiens). The test can be described thus: PROTAC activity at CRBN E3 ligase/EZH2 in PRC2 complex in human WSUDLCL2 cells assessed as reduction in H3K27me3 level at 1 uM incubated for 48 hrs by Western blot analysis. Type of test: cell-based. In outline:
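WSU-DLCL-2 cells treated 48 h (1 μM for the single-concentration screen), lysed; SDS-PAGE, nitrocellulose transfer, 5% milk block, primary antibody 4 °C overnight, chemiluminescence. Bands quantified by densitometry, normalized to GAPDH, expressed relative to DMSO-treated cells; mean ± SD of three independent experiments, t-test.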

The target is the same in test [5]. The test can be described thus: PROTAC activity at CRBN E3 ligase/EZH2 in PRC2 complex in human WSUDLCL2 cells assessed as reduction in H3K27me3 level incubated for 72 hrs by Western blot analysis. Conditions: dose 0-10 µM. It counts as cell-based.
Test [6] shares this target. The test can be described thus: PROTAC activity at CRBN E3 ligase/EZH2 in PRC2 complex in human WSUDLCL2 cells assessed as induction of EZH2 degradation incubated for 72 hrs by Western blot analysis. Type of test: cell-based. The conditions noted are these: dose 0-10 µM.
Test [7] deals with MDA-MB-468. The test can be described thus: Downregulation of ARL6IP mRNA expression in human MDA-MB-468 cells at 10 uM incubated for 48 hrs by qRT-PCR analysis. It counts as functional, cell-based. In outline: (§1)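 Cells treated 48 h. Total RNA extracted with Trizol, reverse-transcribed, and SYBR RT-qPCR run: 95 °C 30 s, then 40 cycles of 95 °C 6 s and 60 °C 20 s. mRNA normalized to the DMSO-treated group. Mean SD of three independent experiments, t-test versus DMSO.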
For orientation: In qPCR the cycle at which signal appears reflects the starting amount.

The subject of test [8] is A549. The test is described as follows: Downregulation of […] mRNA expression in human A549 cells at 10 uM incubated for 48 hrs by qRT-PCR analysis. Type of test: functional, cell-based. In outline: as §1
In test [9] the test system is MDA-MB-468. The test is described as follows: Downregulation of CHEK1 mRNA expression in human MDA-MB-468 cells at 10 uM incubated for 48 hrs by qRT-PCR analysis. Type of test: functional, cell-based. In outline: as §1
For test [10], the target named is T1, Protein cereblon/Histone-lysine N-methyltransferase EZH2 (Homo sapiens). The test is described as follows: PROTAC activity at CRBN E3 ligase/EZH2 in PRC2 complex in human WSUDLCL2 cells assessed as reduction in H3K27me3 level at up to 10 uM incubated for 72 hrs by Western blot analysis. Conditions: dose microM <=10, time 72.0 hrs. It counts as cell-based.
Another test deals with WSUDLCL2. The test can be described thus: Antiproliferative activity against human WSUDLCL2 cells harboring EZH2-Y641F mutant assessed as inhibition of cell growth at 10 uM incubated for 9 days by optical microscopic analysis. It counts as functional, cell-based. The conditions noted are these: time 9.0 day. In outline: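 WSU-DLCL-2 cells seeded at 5 × 10³ per well, incubated 24 h, then exposed to 10 μM compound for 9 days with medium refreshed. Cells photographed and counted on days 1, 3, 5, 7 and 9. Mean SD of three independent experiments, t-test versus DMSO.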

The test system of test [11] is MDA-MB-468. The test can be described thus: Downregulation of CEP76 mRNA expression in human MDA-MB-468 cells at 10 uM incubated for 48 hrs by qRT-PCR analysis. It counts as functional, cell-based. In short, it runs like this: as §1
For test [12], the system named is NCI-H1299. The test can be described thus: Antiproliferative activity against human NCI-H1299 cells harboring SWI/SNF mutant assessed as inhibition of cell growth at 10 uM treated for 9 days by optical microscopic analysis. It counts as functional, cell-based. Conditions: time 9.0 day. In short, it runs like this:
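Cells seeded at 5 × 10³ per well, grown 24 h, then exposed to compound at 10 μM for 9 days with medium refreshed. Cells were photographed and counted on days 1, 3, 5, 7 and 9. For lines 1-2, EZH2-targeting or control shRNA was induced in the cells. Mean SD of three independent experiments; t-test against control.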

In test [13] the test system is MDA-MB-468. The test is described as follows: Downregulation of TACC3 mRNA expression in human MDA-MB-468 cells at 10 uM incubated for 48 hrs by qRT-PCR analysis. Type of test: functional, cell-based. In outline:
as §1

In test [14] the test system is A549. The test can be described thus: Downregulation of CENPK mRNA expression in human A549 cells at 10 uM incubated for 48 hrs by qRT-PCR analysis. Type of test: functional, cell-based. In outline: as §1
For test [15], the system named is NCI-H1299. The test can be described thus: Downregulation of ARL6IP mRNA expression in human NCI-H1299 cells at 10 uM incubated for 48 hrs by qRT-PCR analysis. Type of test: functional, cell-based. In outline: as §1
In test [16] the test system is NCI-H1299. The test can be described thus: Downregulation of CHEK1 mRNA expression in human NCI-H1299 cells at 10 uM incubated for 48 hrs by qRT-PCR analysis. It counts as functional, cell-based. In outline:
as §1

Test [17] relates to NCI-H1299. The test can be described thus: Downregulation of TACC3 mRNA expression in human NCI-H1299 cells at 10 uM incubated for 48 hrs by qRT-PCR analysis. It counts as functional, cell-based. In short, it runs like this: as §1
The subject of test [18] is A549. The test can be described thus: Downregulation of ARL6IP mRNA expression in human A549 cells at 10 uM incubated for 48 hrs by qRT-PCR analysis. Type of test: functional, cell-based. In short, it runs like this:
as §1

For test [19], the system named is NCI-H1299. The test is described as follows: Downregulation of […] mRNA expression in human NCI-H1299 cells at 10 uM incubated for 48 hrs by qRT-PCR analysis. It counts as functional, cell-based. In outline:
as §1

Test [20] deals with MDA-MB-468. The test is described as follows: Downregulation of […] mRNA expression in human MDA-MB-468 cells at 10 uM incubated for 48 hrs by qRT-PCR analysis. It counts as functional, cell-based. In outline: as §1
The test system of test [21] is MDA-MB-468. The test can be described thus: Downregulation of CENPK mRNA expression in human MDA-MB-468 cells at 10 uM incubated for 48 hrs by qRT-PCR analysis. Type of test: functional, cell-based. In outline: as §1
For test [22], the system named is A549. The test can be described thus: Downregulation of CEP76 mRNA expression in human A549 cells at 10 uM incubated for 48 hrs by qRT-PCR analysis. It counts as functional, cell-based. In short, it runs like this:
as §1

The test system of test [23] is A549. The test can be described thus: Downregulation of TACC3 mRNA expression in human A549 cells at 10 uM incubated for 48 hrs by qRT-PCR analysis. Type of test: functional, cell-based. In outline: as §1
Test [24] relates to NCI-H1299. The test can be described thus: Downregulation of CEP76 mRNA expression in human NCI-H1299 cells at 10 uM incubated for 48 hrs by qRT-PCR analysis. It counts as functional, cell-based. In outline:
as §1

Test [25] has as its system A549. The test can be described thus: Downregulation of CHEK1 mRNA expression in human A549 cells at 10 uM incubated for 48 hrs by qRT-PCR analysis. Type of test: functional, cell-based. In outline:
as §1

Test [26] relates to NCI-H1299. The test is described as follows: Downregulation of CENPK mRNA expression in human NCI-H1299 cells at 10 uM incubated for 48 hrs by qRT-PCR analysis. It counts as functional, cell-based. In short, it runs like this:
as §1

Test [27] deals with T1, Protein cereblon/Histone-lysine N-methyltransferase EZH2 (Homo sapiens). The test can be described thus: PROTAC activity at CRBN E3 ligase/EZH2 in PRC2 complex in human WSUDLCL2 cells assessed as induction of EZH2 degradation at up to 10 uM incubated for 72 hrs by Western blot analysis. Type of test: cell-based. The conditions noted are these: dose microM <=10, time 72.0 hrs.

The source made the active and inactive calls. No cut-off for these calls is given here.

T1 sequence (Q15910 whole entry, looked up): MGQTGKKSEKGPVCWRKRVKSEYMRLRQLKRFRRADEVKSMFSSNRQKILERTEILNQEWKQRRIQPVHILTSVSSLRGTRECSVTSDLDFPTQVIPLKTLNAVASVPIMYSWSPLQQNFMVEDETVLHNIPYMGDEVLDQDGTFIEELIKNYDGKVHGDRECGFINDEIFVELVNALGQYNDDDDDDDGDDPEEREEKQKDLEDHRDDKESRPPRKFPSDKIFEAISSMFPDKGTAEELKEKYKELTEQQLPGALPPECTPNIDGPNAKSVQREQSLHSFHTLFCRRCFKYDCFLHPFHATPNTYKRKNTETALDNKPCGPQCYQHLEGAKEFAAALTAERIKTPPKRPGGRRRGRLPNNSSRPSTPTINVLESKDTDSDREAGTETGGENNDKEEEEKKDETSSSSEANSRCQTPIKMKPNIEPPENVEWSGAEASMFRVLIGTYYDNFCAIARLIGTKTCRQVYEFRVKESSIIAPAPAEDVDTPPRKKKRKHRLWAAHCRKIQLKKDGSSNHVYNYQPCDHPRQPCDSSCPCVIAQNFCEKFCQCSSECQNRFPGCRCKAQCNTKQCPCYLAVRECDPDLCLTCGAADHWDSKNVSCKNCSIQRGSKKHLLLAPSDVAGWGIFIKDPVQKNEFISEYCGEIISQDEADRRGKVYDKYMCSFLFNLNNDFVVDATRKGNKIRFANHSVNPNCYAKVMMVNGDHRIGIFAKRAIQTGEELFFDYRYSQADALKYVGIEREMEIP
T1 sequence (Q96SW2 whole entry, looked up): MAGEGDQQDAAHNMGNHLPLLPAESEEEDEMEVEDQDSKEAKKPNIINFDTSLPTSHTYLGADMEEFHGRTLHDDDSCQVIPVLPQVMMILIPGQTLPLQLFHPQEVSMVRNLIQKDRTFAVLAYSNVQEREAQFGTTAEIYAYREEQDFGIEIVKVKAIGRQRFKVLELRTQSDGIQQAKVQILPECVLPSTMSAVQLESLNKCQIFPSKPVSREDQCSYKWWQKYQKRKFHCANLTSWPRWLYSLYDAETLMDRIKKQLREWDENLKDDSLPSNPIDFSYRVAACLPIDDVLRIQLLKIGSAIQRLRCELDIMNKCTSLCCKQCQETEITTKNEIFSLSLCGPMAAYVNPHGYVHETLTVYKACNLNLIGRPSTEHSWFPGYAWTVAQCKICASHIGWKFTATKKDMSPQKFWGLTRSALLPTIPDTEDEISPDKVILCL
Chain of Histone-lysine N-methyltransferase EZH2 (Q15910 whole entry): as the sequence (Q15910 whole entry, looked up) above

For `CC[C@H](C)n1cc(C)c2c(C(=O)NCc3c(C)cc(C)[nH]c3=O)cc(-c3ccc(N4CCN(CCCCCCCCCCCCOc5cccc6c5C(=O)N(C5CCC(=O)NC5=O)C6=O)CC4)nc3)cc21` (stereo not given in full), the result in test [1], in test [2] and in test [4] was Active. The same compound showed a 50% inhibitory concentration (IC50) in test [3] of 61 nM. The Activity entry in test [5] and in test [6] was “Dose-Dependent Effect” each time.
On to `CC[C@H](C)n1cc(C)c2c(C(=O)NCc3c(C)cc(C)[nH]c3=O)cc(-c3ccc(N4CCNCC4)nc3)cc21`, for which the outcome (in the test on MDA-MB-468 [7]; in [1]; in the test with A549 [8]; in the test on MDA-MB-468 [9]; in [2]; with MDA-MB-468 [11]) was inactive. Further, the outcome in the test with NCI-H1299 [12], in the test with MDA-MB-468 [13], in the test on A549 [14], in the test with NCI-H1299 [15], with NCI-H1299 [16] and in the test with NCI-H1299 [17] was inactive. The outcome in the test on A549 [18], in the test on NCI-H1299 [19], in the test with MDA-MB-468 [20], with MDA-MB-468 [21], in the test with A549 [22] and in the test on A549 [23] was inactive. Further, the outcome (in the test with NCI-H1299 [24]; with A549 [25]; with NCI-H1299 [26]; in [27]) was inactive. The outcome (in test [10]; in the test with WSUDLCL2) was Active.

As a reminder, the IC50 is the concentration that gives 50% inhibition. Low values mean greater potency in that assay, high ones weaker potency in that assay.
